Measurements from the EternaBench riboswitch data.

Columns and labels:
[1] = system: MS2 coat protein; experiment: apparent Kd, MS2 coat protein; higher = weaker binding; RNA-MaP array; tryptophan 2.4 mM where present
Outline: (§1)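 Designs on Illumina sequencing-chip clusters, transcribed by stalled E. coli RNA polymerase, were exposed to SNAP-549-labelled MS2 coat protein in doubling steps from 0.7 or 1.5 nM up to 3 µM, without and then with constant ligand. The buffer held 100 mM Tris-HCl pH 7.5, 80 mM KCl, 4 mM MgCl2, BSA, DTT, yeast tRNA and Tween-20. Apparent Kd values are medians of filtered per-cluster binding-curve fits to green signal normalised to red-channel RNA signal and control-cluster median Fmax.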

[2] = system: MS2 coat protein; experiment: apparent Kd, MS2 coat protein; higher = weaker binding; RNA-MaP array; theophylline 2 mM where present
Outline: as §1

[3] = designed as: ON switch for tryptophan, no ligand
[4] = ligand present: tryptophan, designed as: ON switch for tryptophan
[5] = designed as: OFF switch for tryptophan, no ligand
[6] = ligand present: tryptophan, designed as: OFF switch for tryptophan
[7] = designed as: ON switch for theophylline, no ligand
[8] = ligand present: theophylline, designed as: ON switch for theophylline
[9] = designed as: OFF switch for theophylline, no ligand
[10] = ligand present: theophylline, designed as: OFF switch for theophylline

Sequence	apparent Kd [2, 7]	apparent Kd [2, 8]	apparent Kd [2, 9]	apparent Kd [2, 10]	also measured
CGCGCGACAUGAGGAUCACCCAUGUUCCCUCGAGGACCGGUACGGCCGCCACUCGAGGACAUGAGCAUCAGCCAUGUACCGGUCA					apparent Kd [1, 3]: 51.6 nM; apparent Kd [1, 4]: 131 nM
UAAUAAGUACCGGUCCUCAGAUCCUCAUGACGAGGACCGGUACGGCCGCCACUCGAAACAUGAGGAUCACCCAUGUAAUAAUAAC					apparent Kd [1, 5]: 27.4 nM; apparent Kd [1, 6]: 19.4 nM
CGCACAUGAGGAUCACCCAUGUGAGGGCGUCGAGGACCGGUACGGCCGCCACUCGCAGGACAUGAGGAUCACCCAUGUGCCGCCG					apparent Kd [1, 3]: 116 nM; apparent Kd [1, 4]: 57.2 nM
CCUCAAUAGACGGCCGCCACUGAAACAUGAGGAUACAUGAGGAUCACCCAUGUGGGUGUGUUACGCAGGACCGGGUCAAGACCCG					apparent Kd [1, 3]: 207 nM; apparent Kd [1, 4]: 336 nM
GCUGCAGCUACGGCCGCCACUGUUACGUGAGACAUGAGGAUCACCCAUGUUGAUGUUUUACGGUAUAGGACCGGGUAGUUGUAGU					apparent Kd [1, 5]: 9.7 nM; apparent Kd [1, 6]: 13.4 nM
AGAGUCUAGUCGGCCGCCACUCAUGUCCAAAGGACAUGAGGAUCACCCAUGUACCAAUGGUACAUGAGGACCGGGACUGGACUCA					apparent Kd [1, 3]: 27.7 nM; apparent Kd [1, 4]: 8.33 nM
AGAGUCUAGUCGGCCGCCACUCAUGUCCAAUGGACAUGAGGAUCACCCAUGUACCAAAGGUACAUGAGGACCGGGACUGGACUCA					apparent Kd [1, 3]: 47.7 nM; apparent Kd [1, 4]: 7.57 nM
CACGAAAGAUCGGCCGCCACUCAUGUUUCUUACAUGAGGAUCACCCAUGUAUUUUCUUUCUUUUAGAGGACCGGGAUUGAGCGUG					apparent Kd [1, 3]: 155 nM; apparent Kd [1, 4]: 29.8 nM
ACCUGCGUUUGUUUCUUUCUGACGCAGGUUCGAGGACCGGUACGGCCGCCACUCGGACAUGAGGAUCACCCAUGUUUGACAUGGG					apparent Kd [1, 5]: 57.3 nM; apparent Kd [1, 6]: 17.3 nM
AGCCACUCGAGUGAUCCUCACGAGUGGCUACGAGGACCGGUACGGCCGCCACUCGAAUUAACAUGAGGAUCACCCAUGUAAUCUC					apparent Kd [1, 3]: 102 nM; apparent Kd [1, 4]: 45.9 nM
AGUGUAUCCAUCGAUACCAGCCACCACCGAUAGACCACAUGAGGAUCACCCAUGUUGGGUGGCCCUUGGCAGCGGUGGCUGUGUA	287 nM	1190 nM			
GCACCAGGUACGGAUACCAGCUGCCAGCGUUACAUGAGGAUCACCCAUGUGAUCUGAAGUAGCCCUUGGCAGCUGUACCUGGUGC	21.2 nM	95.9 nM			
AGUACUCGAACGGAUACCAGCCGGACAUGAGGAUCACCCAUGUCCUACCAAUGUUCGGUUGGCCCUUGGCAGCCGUUCGUGUACA	588 nM	35.2 nM			
AAUAACAUGAGGAUCACCCAUGUAAAAGAUACCAGGGUGAUGAUCCUCCCUUGGCAGCUUACAGCUGAUCAAUAAGAUCGGCUGA		257 nM			
UGACAUUGCUCAGAUACCAGACAUGAGGAUCACCCAUGUGCCAAAUAAACGUACAUAAAUGUCCCUUGGCAGCUGAGCAAUGUCU			57.5 nM	890 nM	
CAACAAGUAACUGAUACCAGUGUACUGACAUGAGGAUCACCCAUGUUGGGUUUUGUUGUACACCCUUGGCAGCAGAAUCUUGUUG			60.7 nM	82.5 nM	
AGCAUUGUAACAGAUACCAGACUUUUAAUGCCUCUAAUUACAUGAGGAUCACCCAUGUUUGUCCCUUGGCAGCUGUUAUGAUGCA			119 nM	226 nM	
UCUUGGUCCGCAAGGACCUUGAGUUGCGAUACCAGCACGGUAACGUGCCCUUGGCAGCGCACAUGAGGAUCACCCAUGUGGUGUU			261 nM	236 nM	
ACAUGAGGAUCACCCAUGUAAUGGCACGAUACCAGCUGAUCCCGUGGCCCUUGGCAGCGUCCGGUGUGGUCCGCCGGGUUGGACG	23.1 nM	35 nM			
ACAUCCAGGUUAAUCGUGGGCAUACUCGAUACCAGUAUUUUAAUCUACCCUUGGCAGCGACAUGAGGAUCACCCAUGUGCGAUGA			12.4 nM	19.3 nM	
GGUCUCUGGAGCGAUACCAGCUUGAUCGUACUGGCCUGGUACAUGAGGAUCACCCAUGUAAGCCCUUGGCAGCGCUCCAGAGACC			12.3 nM	28.1 nM	
AUACAUGAGGAUCACCCAUGUAUAGUCGAUACCAGCUCAAGGAAGAGCCCUUGGCAGCGACACUGGUAUCCAUGGGUGAUACCAG	22.3 nM	31.5 nM			
UAUAACAUGAGGAUCACCCAUGUAAGUGAUACCAGAUAAAUAAUAGUCCCUUGGCAGCAUAUUGGGAAAAUGUAUAAUAUAUAUU	57.8 nM	57.4 nM			

Sequence	apparent Kd [2, 7]	apparent Kd [2, 8]	apparent Kd [2, 9]	apparent Kd [2, 10]	also measured
GCACUACAUGAGGAUCACCCAUGUGCAGAUACCAGAGGUGUAUGCCUCCCUUGGCAGCUGAGUAGGUCUGGAGGGCUAUUGGUUU	17.6 nM	23.5 nM			
GGGCCUGUAGGCAGGCCCACAGCGGGUGAUACCAGCAAUAAAACUUGCCCUUGGCAGCACACAGCUACAUGAGGAUCACCCAUGU	41.2 nM	70.5 nM			
AAACUGGGUGUAAAAUAAAUAAUCACUGAUACCAGACUAUUUUAUGUCCCUUGGCAGCAGAAACAUGAGGAUCACCCAUGUAAUA			20.3 nM	22.5 nM	
ACUUCAUGAGGUGAUACCAGCCAAUGACAUGAGGACAUGAGGAUCACCCAUGUUUAUGUAGGCCCUUGGCAGCACUGUAACAUGA	20.6 nM	25.9 nM			
AGUGUUAUAACUGAUACCAGACUCUCAUGUUUACAUGAGGAUCACCCAUGUUAUUUCUUUGUCCCUUGGCAGCAGAAUUAACACA	208 nM	38.2 nM			
GUGGAGACACGAGAUACCAGUCUCUAUAACAUGAGGAUCACCCAUGUAAUGCUCCUCAGGGACCCUUGGCAGCUCAGUAUGAUGA			32.9 nM	134 nM	
AUAAGUAAUGUUUCGUGUAUUAUUACAGAUACCAGACUAUACGUUGUCCCUUGGCAGCUGGAUUACAUGAGGAUCACCCAUGUUG			15.8 nM	27.5 nM	
UUUACAUGAGGAUCACCCAUGUGCCAUGAUACCAGACAUGAAAAUGUCCCUUGGCAGCAUGAGUGAUUCAUCCGAAAGGAUGUUU	121 nM	673 nM			
GGUAGCAGGACUGAUACCAGUCCAGCGAAUCAUACGACGCAACAUGAGGAUCACCCAUGUGACCCUUGGCAGCAGACUGCUACCG	24.7 nM	14.5 nM			
CGAUGAUGAAGGGAUACCAGAAAUGGUAUUCCUUUAUUUCUUACAUGAGGAUCACCCAUGUUCCCUUGGCAGCUUUUUAUCAUCG			75.7 nM	117 nM	
UCCUCCUCCGCAAGGAGGAGGAGUUGCGAUACCAGCACGGCAACGUGCCCUUGGCAGCGCACAUGAGGAUCACCCAUGUCAUGUU			19.4 nM	24.3 nM	
AUUUACAUGGUCAUAUAUAUAUCGUCAGAUACCAGACUAGAUAUAGUCCCUUGGCAGCUGUUACAUGAGGAUCACCCAUGUUAUA			129 nM	110 nM	
AGUGUAUCCAUCGAUACCAGCCACAACGUAACAUACACAUGAGGAUCACCCAUGUUGUGUGGCCCUUGGCAGCGGUGCCUGUGUA	14.3 nM	12.2 nM			
ACGACGCAUAGUGAUACCAGUAGAACAUGAGGAUCACCCAUGUCUGUGGCGCACCACCUCUGCCCUUGGCAGCACUAUGCGUCAG	13.4 nM	12.8 nM			
AUGCAGGGCAACAGCCACUGUCACGGUGAUACCAGUACCCGUGCGUACCCUUGGCAGCAUCGUGGUACAUGAGGAUCACCCAUGU	271 nM	180 nM			
GAUGAACUAUUUGAUACCAGACAACAUGAGGAUCACCCAUGUGCGCGUCGUCCUCUGCCUGUCCCUUGGCAGCAAAUAGUUUAUC			58.5 nM	97.1 nM	
UAACAUGAGGAUCACCCAUGUAUAGUCGAUACCAGCUCAAGGAAGAGCCCUUGGCAGCGACACUGCCAAGCAUGGGUCAUGGCAG	21.1 nM	33.4 nM			
UCGUGUAUAUCGGAUACCAGUGAGAAGGAUACAUGAGGAUCACCCAUGUGAGUUGAUGUACACCCUUGGCAGCUGUAUAUAUCUA	49.9 nM	26.2 nM			
AAUCUGUCGGGUGAUACCAGCCUCGGCGCAUCUCGCACCGAACAUGAGGAUCACCCAUGUGGCCCUUGGCAGCACAUGACAAAUC	371 nM	82.2 nM			
AGCAGUACAACAGAUACCAGACUUUUAAUGCCUCUAAUUACAUGAGGAUCACCCAUGUUUGUCCCUUGGCAGCUGUUGUACUGCA			136 nM	211 nM	
UACAUGAGGAUCACCCAUGUAUAGAGGGAUACCAGUGUCAGUGAGCACCCUUGGCAGCCCGCGAACAAUGGGUGCGCUAUAUAGU			26.3 nM	62.2 nM	
AACAUACAUGAGGAUCACCCAUGUCACGAUACCAGAUACAUGAGGAUCCCUUGGCAGCGUCAUGAGGAUCACCCAUGUUGUACAU			16.5 nM	58.3 nM	
